ABCB6 inh 2 – ABCB6 transporter inhibitors, primary screen, K562-ABCB6 cells, flow cytometry, MLPCN library | ATP-binding cassette sub-family B member 6 (Homo sapiens), Q9NP58 | K562-ABCB6 porphyrin accumulation, 1 h; stronger effect = lower value | fluorescence ratio to DMSO, % at 10 µM | 360,000 compounds, 0.19% hits | AID 602162, 2011;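 active = fluorescence ratio to DMSO below 75%, the collection mean minus 3 SD; inconclusive = too few cells collected in the well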;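 also: signal is porphyrin accumulated inside mitochondria; 100% equals median channel fluorescence of DMSO control wells; lower ratio means ABCB6 inhibition with less porphyrin fluorescence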
ATG4B inhibitor – ATG4B protease inhibitors, primary screen, biochemical, fluorescence, uHTS; inhibition, % at 8.33 µM; AID 504462, 2011; 340,000 compounds, 0.51% hits; ATG4B cleavage of LC3-PLA2, NBD-HPC fluorescence, 1 h; Cysteine protease ATG4B (Homo sapiens), Q9Y4P1; in the data active = inhibition above about 40%
Target sequence (Q9Y4P1 whole entry, looked up): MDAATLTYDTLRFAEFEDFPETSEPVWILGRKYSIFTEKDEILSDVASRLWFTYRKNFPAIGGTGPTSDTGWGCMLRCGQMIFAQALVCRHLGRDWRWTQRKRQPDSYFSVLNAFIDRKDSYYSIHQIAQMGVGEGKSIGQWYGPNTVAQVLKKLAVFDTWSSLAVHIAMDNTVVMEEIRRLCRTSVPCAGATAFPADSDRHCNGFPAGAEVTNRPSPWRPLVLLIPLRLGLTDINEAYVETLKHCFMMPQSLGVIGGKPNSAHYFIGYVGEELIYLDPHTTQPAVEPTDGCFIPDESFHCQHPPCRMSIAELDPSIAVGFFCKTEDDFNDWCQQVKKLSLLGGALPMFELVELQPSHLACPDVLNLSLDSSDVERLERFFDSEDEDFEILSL
NRP1-CendR mod – modulators of CendR peptide binding to NRP-1, primary screen, biochemical, fluorescence polarization, uHTS. FAM-RPARPAR peptide binding to NRP-1. Neuropilin-1 (Homo sapiens), O14786. inhibition, % at 25 µM. 360,000 compounds, 0.85% hits;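 active = inhibition or corrected inhibition above about 18%, plus a signal ratio from 0.5 to 1.5, limit read from the data, passing the limit was not always enough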
Exocytosis inh – LAMP-1 surface exposure blockers, TALL-104 cells – cell-based, flow cytometry, MLPCN library, primary screen | TALL-104 LAMP-1 surface exposure; cells stimulated with thapsigargin and PMA | inhibition, % at 10 µM | 360,000 compounds, 0.66% hits | AID 651702, 2012;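 active = inhibition above about 55%, limit read from the data; inconclusive = no clear call, values can overlap the other calls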
Myeloid diff MLP – induction of myeloid progenitor differentiation, primary screen, cell-based, flow cytometry, MLPCN library; ER-HoxA9 myeloid progenitors, lysozyme-GFP differentiation; calls only at 10 µM; 360,000 compounds, 1% hits;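 active = normalized GFP-positive differentiation at or above the plate's own cutoff, the solvent-only control mean plus 3 SD; inconclusive = no clear call, values can overlap the other calls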;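 also: cells exposed to compound for four days before flow analysis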
Arr AP2 block – inhibitors of beta-arrestin/AP2 binding, primary screen, biochemical, GPCR trafficking, flow cytometry; FITC-arrestin peptide / GST-AP2 beads; AP2 beta2 appendage carries R879A mutation; inhibition, % at 10 µM; beta-arrestin 1 C-terminal peptide binding to AP2 beta2-adaptin appendage (human); AID 504490, 2011; 340,000 compounds, 0.31% hits;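 active = inhibition above a set limit, near 3 SD of compounds lacking own fluorescence, cut at about 54% in these data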;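 also: plate controls were DMSO wells for no effect and 5 µM unlabelled arrestin peptide for full effect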
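System: GST-AP2 R879A glutathione beads; medium: PBS, Tween 20 0.05%, BSA 0.1%; reagent: fluorescein-tagged arrestin peptide at 50 nM final; schedule: pre-incubation 12 min, peptide binding 1 h, room temperature; detection: flow cytometry, FL1 (488/535 nm); read-out: inhibition as reduced fluorescein signal on beads, percent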
ATG4B confirm – ATG4B protease inhibitors, retest, confirmation, biochemical, fluorescence, single concentration; shares compounds with ATG4B inhibitor; ATG4B protease fluorescent substrate cleavage assay; inhibition, % at 8.33 µM; 320 compounds, 92% hits; AID 504757, 2011; in the data active = inhibition above about 39%
PLA2 counter – PLA2 enzyme inhibition, counter-screen for ATG4B inhibitor project, biochemical, single concentration, uHTS hits; shares compounds with ATG4B inhibitor; purified PLA2, NBD-C6-HPC fluorescence, 45 min; inhibition, % at 8.33 µM; 1,600 compounds, 66% hits; in the data active = inhibition above about 50%
Target sequence (P04054 whole entry, looked up): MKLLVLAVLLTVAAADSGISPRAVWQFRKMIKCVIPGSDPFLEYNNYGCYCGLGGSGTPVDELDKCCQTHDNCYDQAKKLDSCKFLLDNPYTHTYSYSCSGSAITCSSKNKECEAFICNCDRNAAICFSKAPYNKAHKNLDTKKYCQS
* = called active by the depositor; i = inactive; u = inconclusive; x = not tested or not shown; + = active, no number. Most compounds without a hit are left out; they make up all but 3.3% or so of the library.

SMILES	ABCB6 inh 2	ATG4B inhibitor	NRP1-CendR mod	Exocytosis inh	Myeloid diff MLP	Arr AP2 block	PLA2 counter	others
CC(C)[C@H](Nc1nc(-c2ccccc2)nc2c1oc1ccccc12)C(=O)O	93.0	20.3	-9.0	-2.0	i	-2.8	x
Nc1ccc2c(c1)Cc1c(F)cccc1-2	102.0	-2.5	-4.0	1.3	i	19.9	x
COc1ccccc1N(CC(=O)N1CCCC1)S(=O)(=O)c1cc([N+](=O)[O-])ccc1Cl	93.0	0.2	-0.6	-3.5	i	21.4	x
COc1ccc(Cl)cc1NC(=O)C1CCN(C(=O)C2CC(=O)N(c3ccc(C)cc3)C2)CC1 (centres undefined)	94.0	-7.3	7.7	-4.4	i	7.7	x
COc1ccc(C2NCCc3c2[nH]c2ccccc32)cc1CN1CCc2cc(OC)c(OC)cc2C1C (centres undefined)	108.0	1.6	-5.9	15.1	i	4.0	x
O=C(O)C(Cc1ccccc1)N1C(=O)/C(=C/C=C/c2ccco2)SC1=S (centres undefined)	86.0	68.9*	-178.6	-1.3	i	0.7	59.4*
CCOc1ncccc1C(=O)NCc1cccc(OC)c1	96.0	4.7	-3.1	-1.5	i	-4.4	x
COC(=O)C(C)Oc1cc(C)ccc1COc1ccc(-n2nc(C)n(C(F)F)c2=O)cc1 (centres undefined)	99.0	11.2	0.0	4.8	i	-1.8	x
CCOC1=C2CN(S(=O)(=O)c3ccc(C)cc3)[C@H](c3ccccc3)C[C@@H]2N(S(=O)(=O)c2ccc(C)cc2)[C@H](c2cccs2)C1	96.0	x	16.8	3.3	i	x	x
O=S(=O)(c1ccc(N2CCN(c3ccc(F)cc3)CC2)cc1)N1CCCC1	99.0	-3.6	-8.6	-4.2	i	8.2	x
COc1ccc(O)c(/C=N/NC(=S)NCCc2ccccc2)c1	86.0	-0.8	7.6	33.4	x	-6.5	x
O=C(NCc1ccc(F)cc1)Nc1ccc(Cl)cc1	98.0	45.9*	0.0	-6.8	i	17.6	54.0*
CC(C)C[C@H]1CNC(=S)N1CC1CCCN1C[C@H](Cc1ccc(O)cc1)N1C[C@H](Cc2ccccc2)N(CC2CCCCC2)C1=S (some centres undefined)	98.0	x	-5.5	11.9	i	10.0	x
CC(NS(=O)(=O)c1ccc(OCC(=O)NCc2ccccn2)cc1)c1ccccc1 (centres undefined)	95.0	-12.4	15.1	-10.9	i	14.4	x
Cc1nn(-c2ccccc2)cc1C(c1c(N)[nH]c(=S)[nH]c1=O)c1c(N)[nH]c(=S)[nH]c1=O	95.0	45.7*	-42.6	19.2	i	-7.4	-21.9
COc1ccc(NC(=O)CCc2nnc3ccc(NCc4ccco4)nn23)cc1OC	94.0	4.3	-7.7	0.9	u	51.4	x
CCN(CC)S(=O)(=O)c1ccc(F)cc1	105.0	3.8	19.7	-1.0	i	14.7	x
O=C1CCC/C=C\C[C@@H](CC(=O)N(CCO)Cc2ccccc2)C(=O)N2CCC[C@H]2CO1	97.0	-1.1	27.7*	-14.2	i	-7.9	x
O=C(c1ccc2c(=O)n(C3CCCC3)c(=S)[nH]c2c1)N1CCc2ccccc21	101.0	54.0*	-0.5	10.4	i	9.4	76.8*
Cc1ccc(NC(=O)c2nc[nH]c2C(=O)N[C@@H](C)c2ccccc2)cc1	93.0	-9.9	31.6*	1.0	i	-5.8	x
O=C1c2ccccc2C(=O)N1CCCc1c[nH]c2ccc(Cl)cc12	97.0	53.4*	-14.4	1.2	i	-9.6	49.9
Cn1c(O)c(N=Nc2ccccc2[N+](=O)[O-])c2ccccc21	98.0	-5.2	4.1	-18.6	i	10.8	x
CCN(Cc1ccccc1)C(=O)c1cccc(OC2CCN(C(=O)C3CC3)CC2)c1	93.0	42.9*	10.3	0.8	i	-2.1	33.9
Cc1noc(/C=C/c2ccc(-c3ccccc3Cl)o2)c1[N+](=O)[O-]	955.0	0.3	-55.6	-0.2	+	12.3	x
N#Cc1c(-c2ccccc2)nc(SCC(=O)N2c3ccccc3Sc3ccccc32)[nH]c1=O	98.0	57.4*	-63.7	2.5	i	31.3	59.1*
SMILES	ABCB6 inh 2	ATG4B inhibitor	NRP1-CendR mod	Exocytosis inh	Myeloid diff MLP	Arr AP2 block	PLA2 counter	others
COc1cc2c(cc1NC(=O)COC(=O)[C@@H](NS(=O)(=O)c1cccc(Cl)c1)C(C)C)oc1ccccc12	106.0	47.0*	-2.2	-7.5	i	0.4	62.6*
O=C(NCCN1CCC(n2c(=O)[nH]c3ccccc32)CC1)N1c2ccccc2Sc2ccccc21	96.0	x	-19.3	17.7	i	x	x
Cc1cc(NS(=O)(=O)c2ccc(Nc3nc(-c4ccc(C)c(C)c4)cs3)cc2)no1	81.0	44.0*	-7.3	0.7	i	-3.4	38.2	ATG4B confirm=70.6*
CC(C)(C)OC(=O)C[C@@H]1C/C=C\C[C@@H](CC(=O)N(CCO)Cc2ccccc2)C(=O)NCCOC1=O	96.0	-1.8	0.9	9.1	i	18.2	x
Cc1ccc(NC(=O)[C@@H](NC(=O)c2cccc(S(=O)(=O)N3CCOCC3)c2)C(C)C)cc1C	99.0	-7.9	-5.2	-0.4	i	-10.7	x
CCc1ccccc1NC(=S)/N=C(\N)Nc1nc(C)c2cc(C)ccc2n1	99.0	79.7*	-3.3	-3.8	u	11.7	82.0*
Cc1ncc(CC(=O)n2cc(C(=O)c3cc(F)ccc3O)cn2)s1	100.0	40.6*	-29.6	1.5	i	-1.4	50.3*
O=C(NCc1ccc(F)cc1)C1CCCN1C(=O)Nc1ccc(Cl)cc1 (centres undefined)	95.0	-1.5	0.9	5.0	i	18.1	x
Cc1cc(Cl)cc2sc(=S)[nH]c12	98.0	-6.6	5.9	7.8	i	-1.7	x
O=C1Nc2ccc(Cl)cc2C12Nc1ccccc1-c1nnc(SCc3ccccc3F)nc1O2 (centres undefined)	102.0	49.5*	-3.8	-8.4	i	0.5	63.2*
CN1CCN(NC(=O)c2cc(-c3ccccn3)nc3ccccc23)CC1	95.0	-10.8	-9.8	4.1	i	14.9	x
Cc1c(Cl)c([N+](=O)[O-])nn1CCCC(=O)Nc1cc(Oc2ccccc2)cc([N+](=O)[O-])c1	95.0	88.7*	-4.4	10.4	i	-4.8	88.0*
O=c1cc(O)c2sc3nc(C(F)(F)F)c4c(c3c2[nH]1)CCCCC4	102.0	45.0*	9.4	-4.1	i	38.9	40.7	ATG4B confirm=59.3*
Cc1[nH]c2ccccc2c1C(=O)/C=C/c1ccccc1Cl	100.0	-6.8	-6.3	6.8	i	-6.6	x

Screening results deposited in PubChem BioAssay by several laboratories.
